Measured values of several laboratories.
Lines come from different studies, so protocols differ.
Target: Ephrin type-A receptor 4 (EPHA4, Homo sapiens, UniProt P54764)

For `Nc1ncc(-c2nc(N3CCOCC3)nc(N3CCOCC3)n2)c(C(F)F)n1`, the remaining binding was 94% (cell-free assay, competition with immobilised ligand; 10 µM).
`Cn1cncc1[C@](O)(COc1ccc(C#N)cc1-c1ccc(OC(F)(F)F)cc1)c1ccc(C#N)cc1` has a remaining binding of 100% (cell-free assay, competition with immobilised ligand; 1 µM).
`O=c1[nH]c2ccccc2n1C1CCN(Cc2ccc(-c3[nH]c4cc5ncnc5cc4nc3-c3ccccc3)cc2)CC1` has a remaining signal of 97.1% (cell-free assay; 0.5 µM).
`COc1cc(Nc2ncc(F)c(Nc3ccc4c(n3)NC(=O)C(C)(C)O4)n2)cc(OC)c1OC` has an inhibition of 69% (binding, competition with immobilised ligand; 10 µM).
With `CC(C)(C)c1cc(C=C(C#N)C#N)cc(Br)c1O` the remaining activity was 94.7% (enzyme activity, inhibitor; 0.5 µM).
With `Cn1cc(-c2cccc(N3CCc4c(sc5c4CC(C)(C)C5)C3=O)c2CO)cc(Nc2ccncn2)c1=O` the inhibition was 3% (enzyme activity, inhibitor; 1 µM).
The remaining binding of `Cc1nn(C)cc1-c1nc2c(N3CCN(Cc4ccc(Cl)cc4)CC3)c(Cl)cnc2[nH]1` is reported as 100% (binding, competition with immobilised ligand; 1 µM).
For `Cn1cc(-c2cc(F)cc(N3CCn4c(cc5c4CCCC5)C3=O)c2CO)cc(Nc2ccc(N3CCN(C4COC4)CC3)cn2)c1=O`, the inhibition was 12% (enzyme activity, inhibitor; 0.1 µM).
For `COc1ncccc1-c1cnn2ccc(N3CCN(C(=O)OC(C)C)CC3)nc12`, the remaining binding was 100% (binding, competition with immobilised ligand; 1 µM).
